# Source: ChEMBL document CHEMBL3112425, “Design, synthesis, and structure-activity relationship studies of a potent PACE4 inhibitor” (J Med Chem, 2014)
# Square brackets hold non-standard residues; d marks the D form. Peptide text beside a SMILES is read from it. * marks the point of attachment. Phe(4-guanidino) = N=C(N)Nc1ccc(C[C@H](N)C(=O)O)cc1; NH(4-amidinobenzyl) = N=C(N)c1ccc(CN*)cc1; X2 = N=C(N)NCCCN(CC(N)=O)N*; Nle = CCCC[C@H](N)C(=O)O
# Key:
# Furin = Furin (Homo sapiens, UniProt P09958); experiment: Inhibition of human recombinant furin expressed in drosophila schneider 2 cells using pyroGlu-Arg-Thr-Lys-Arg-AMC as substrate after 1 hr
# Chain of Furin (P09958 whole entry): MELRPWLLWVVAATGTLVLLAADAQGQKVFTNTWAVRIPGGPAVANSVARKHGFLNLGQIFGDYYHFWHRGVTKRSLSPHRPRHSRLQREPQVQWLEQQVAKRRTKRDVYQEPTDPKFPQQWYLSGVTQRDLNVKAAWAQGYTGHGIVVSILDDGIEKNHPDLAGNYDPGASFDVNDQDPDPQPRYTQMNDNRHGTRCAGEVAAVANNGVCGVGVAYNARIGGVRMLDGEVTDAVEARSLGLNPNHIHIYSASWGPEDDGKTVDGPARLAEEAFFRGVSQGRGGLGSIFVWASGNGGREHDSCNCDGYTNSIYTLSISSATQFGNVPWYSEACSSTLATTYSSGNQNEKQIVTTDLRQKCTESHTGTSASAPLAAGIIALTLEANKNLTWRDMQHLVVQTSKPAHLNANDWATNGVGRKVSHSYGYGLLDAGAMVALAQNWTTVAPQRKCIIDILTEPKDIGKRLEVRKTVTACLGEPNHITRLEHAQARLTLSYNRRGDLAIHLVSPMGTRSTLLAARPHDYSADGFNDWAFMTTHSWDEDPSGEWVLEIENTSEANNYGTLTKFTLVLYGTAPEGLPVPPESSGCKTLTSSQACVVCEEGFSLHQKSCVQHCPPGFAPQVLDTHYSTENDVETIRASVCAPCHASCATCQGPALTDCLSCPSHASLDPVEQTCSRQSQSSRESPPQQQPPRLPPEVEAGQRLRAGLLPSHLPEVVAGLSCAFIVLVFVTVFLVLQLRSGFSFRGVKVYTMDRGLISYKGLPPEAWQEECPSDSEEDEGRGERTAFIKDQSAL
# Outline: (§1)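 Human enzymes were expressed in Drosophila S2 cells and purified. Fluorogenic pyroGlu-RTKR-AMC was used at fixed concentration with varied inhibitor, 37 °C over 1 h. Buffers: furin, 100 mM Hepes pH 7.5, 1 mM CaCl2, 1 mM β-mercaptoethanol, 1.8 mg/mL BSA; PACE4 and PC7, 20 mM Bis-Tris pH 6.5, 1 mM CaCl2, 1.8 mg/mL BSA; PC2, same buffer at pH 5.7. Ki from IC50 (Cheng–Prusoff), or apparent Ki (Morrison) for tight binders. Triplicate, mean ± SD.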
# [1] = target: T1, Proprotein convertase subtilisin/kexin type 6 (Homo sapiens, UniProt P29122); experiment: Inhibition of human recombinant PACE4 expressed in drosophila schneider 2 cells using pyroGlu-Arg-Thr-Lys-Arg-AMC as substrate after 1 hr; outline: as §1
# T1 sequence (P29122 whole entry): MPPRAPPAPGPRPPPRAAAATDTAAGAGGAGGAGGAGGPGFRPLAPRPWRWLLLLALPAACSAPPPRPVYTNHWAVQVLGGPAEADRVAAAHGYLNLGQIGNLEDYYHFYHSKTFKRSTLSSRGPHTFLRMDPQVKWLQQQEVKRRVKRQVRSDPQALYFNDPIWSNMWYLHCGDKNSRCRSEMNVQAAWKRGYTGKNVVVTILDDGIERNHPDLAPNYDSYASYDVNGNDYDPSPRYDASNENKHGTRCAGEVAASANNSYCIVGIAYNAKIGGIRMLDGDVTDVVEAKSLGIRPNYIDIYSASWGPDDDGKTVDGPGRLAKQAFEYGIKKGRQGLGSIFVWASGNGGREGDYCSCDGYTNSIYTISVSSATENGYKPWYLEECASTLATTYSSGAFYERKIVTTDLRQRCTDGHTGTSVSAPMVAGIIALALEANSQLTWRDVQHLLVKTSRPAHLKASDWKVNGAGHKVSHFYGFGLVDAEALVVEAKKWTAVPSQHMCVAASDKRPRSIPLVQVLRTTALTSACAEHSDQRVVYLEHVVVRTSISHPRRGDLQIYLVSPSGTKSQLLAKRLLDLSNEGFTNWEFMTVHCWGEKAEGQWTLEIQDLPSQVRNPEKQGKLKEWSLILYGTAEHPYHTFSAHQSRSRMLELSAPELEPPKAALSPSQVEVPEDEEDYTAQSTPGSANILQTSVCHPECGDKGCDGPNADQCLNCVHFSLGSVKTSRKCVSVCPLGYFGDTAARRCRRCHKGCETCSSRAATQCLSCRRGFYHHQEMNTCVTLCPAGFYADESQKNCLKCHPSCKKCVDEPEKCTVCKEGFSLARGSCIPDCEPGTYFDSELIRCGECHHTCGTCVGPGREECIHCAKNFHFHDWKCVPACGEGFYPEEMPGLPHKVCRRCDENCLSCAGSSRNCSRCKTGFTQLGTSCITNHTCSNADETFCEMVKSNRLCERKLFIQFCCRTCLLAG
# DU-145 = experiment: Cytotoxicity against human DU145 cells after 72 hrs by MTT assay; assay type: functional, cell-based; details: DU-145, 72 h
# Outline: (§2)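 Prostate cancer cells were kept in RPMI 1640 at 37 °C, 5% CO2, with 5% FBS for DU145 and 10% FBS for LNCaP and PC3. After 24 h, medium was changed and peptides added at various concentrations, up to 350 μM. Viability was read by MTT after 72 h treatment. IC50 from dose–response curves, triplicate, mean ± SEM.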
# [2] = Acute toxicity in human DU145 cells assessed as cell death/lysis at 100 uM after 4 hrs by LDH assay; assay type: cell-based, DU-145; details: read-out: INH
# Outline: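 DU145 cells (RPMI 1640, 5% FBS, 37 °C, 5% CO2) plated; 24 h later peptides added at 100 μM. After 4 h, release of lactate dehydrogenase into the medium was quantified enzymatically with a commercial LDH cytotoxicity kit as the measure of acute membrane damage/lysis.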
# LNCaP = experiment: Cytotoxicity against human LNCAP cells after 72 hrs by MTT assay; assay type: functional, cell-based; outline: as §2
# PC-3 [3] = experiment: Cytotoxicity against human PC3 cells up to 350 uM after 72 hrs by MTT assay; assay type: functional; outline: as §2
# Plasma = experiment: Drug degradation in CD-1 mouse plasma at 0.5 ug/uL after 30 mins by MALDI-TOF MS analysis; assay type: ADME, cell-free; details: 0.5 h
# Outline: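 For fragment mapping, 100 μg peptide was incubated in murine plasma at 37 °C. At each time point, plasma samples were quenched with 3% TFA. Proteins were precipitated with 2 volumes acetonitrile and centrifuged at 17 000g. Supernatants were analyzed by MALDI-TOF MS for C-terminally truncated fragments.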
# [4] = Half life in CD-1 mouse plasma at 0.5 ug/uL by RP-HPLC analysis; assay type: ADME, cell-free
# Outline: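 Peptides at 0.5 μg/μL were incubated at 37 °C in heparinized plasma pooled from mixed-sex CD1 mice. At each time point the reaction was stopped with 1 M guanidinium-HCl, then acetonitrile, and proteins were spun out. Supernatant peptide AUC (RP-HPLC) was compared with non-incubated samples. Half-life came from a one-phase decay fit. Run ≥3 times, duplicate per time point.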
# PC-3 [5] = experiment: Cytotoxicity against human PC3 cells after 72 hrs by MTT assay; assay type: functional, cell-based; details: PC-3, 72 h; outline: as §2
SMILES,Ki (Furin),Ki [1],Stability (Plasma),half-life at 0.5 ug/uL [4],IC50 (DU-145),"cytotoxicity at 4 h, 100 µM [2]",IC50 (LNCaP),inhibition (INH) (PC-3 [3]),IC50 (PC-3 [5])
CCCC[C@H](NC(C)=O)C(=O)N[C@@H](CCCC)C(=O)N[C@@H](CC(C)C)C(=O)N[C@@H](CC(C)C)C(=O)N[C@@H](CCCN=C(N)N)C(=O)N[C@H](C(=O)N[C@@H](CCCCN)C(=O)N[C@@H](CCCN=C(N)N)C(N)=O)C(C)C,950 nM,57 nM,–,–,–,–,–,–,–
CCCC[C@H](NC(=O)[C@H](CC(C)C)NC(C)=O)C(=O)N[C@@H](CCCC)C(=O)N[C@@H](CC(C)C)C(=O)N[C@@H](CCCN=C(N)N)C(=O)N[C@H](C(=O)N[C@@H](CCCCN)C(=O)N[C@@H](CCCN=C(N)N)C(N)=O)C(C)C (Ac-L[Nle][Nle]LRVKR-NH2),2300 nM,170 nM,–,–,–,–,–,–,–
CC(=O)N[C@@H](CC(C)C)C(=O)N[C@@H](CC(C)C)C(=O)N[C@@H](CC(C)C)C(=O)N[C@H](CC(C)C)C(=O)N[C@@H](CCCNC(=N)N)C(=O)N[C@H](C(=O)N[C@@H](CCCCN)C(=O)N[C@@H](CCCNC(=N)N)C(N)=O)C(C)C,9550 nM,14000 nM,–,–,–,–,–,–,–
CC(=O)N[C@@H](CC(C)C)C(=O)N[C@H](CC(C)C)C(=O)N[C@@H](CC(C)C)C(=O)N[C@@H](CC(C)C)C(=O)N[C@@H](CCCN=C(N)N)C(=O)N[C@H](C(=O)N[C@@H](CCCCN)C(=O)N[C@@H](CCCN=C(N)N)C(N)=O)C(C)C,2800 nM,700 nM,–,–,–,–,–,–,–
CCCC[C@H](NC(C)=O)C(=O)N[C@@H](CCCC)C(=O)N[C@@H](CCCC)C(=O)N[C@@H](CCCC)C(=O)N[C@@H](CCCNC(=N)N)C(=O)N[C@H](C(=O)N[C@@H](CCCCN)C(=O)N[C@@H](CCCNC(=N)N)C(N)=O)C(C)C,2550 nM,500 nM,–,–,–,–,–,–,–
CCCC[C@H](NC(=O)[C@H](CC(C)C)NC(=O)[C@H](CC(C)C)NC(=O)[C@H](CC(C)C)NC(C)=O)C(=O)N[C@@H](CCCNC(=N)N)C(=O)N[C@H](C(=O)N[C@@H](CCCCN)C(=O)N[C@@H](CCCNC(=N)N)C(N)=O)C(C)C (Ac-LLL[Nle]RVKR-NH2),–,–,–,–,110 µM,–,220 µM,<50%,–
CC(=O)N[C@@H](CC(C)C)C(=O)N[C@@H](CC(C)C)C(=O)N[C@H](CC(C)C)C(=O)N[C@@H](CC(C)C)C(=O)N[C@@H](CCCNC(=N)N)C(=O)N[C@H](C(=O)N[C@@H](CCCCN)C(=O)N[C@@H](CCCNC(=N)N)C(N)=O)C(C)C,980 nM,6260 nM,–,–,190 µM,< 5%,130 µM,<50%,–
CC(=O)N[C@@H](CC(C)C)C(=O)N[C@@H](CC(C)C)C(=O)N[C@@H](CC(C)C)C(=O)N[C@@H](CC(C)C)C(=O)N[C@@H](CCCNC(=N)N)C(=O)N[C@H](C(=O)N[C@@H](CCCCN)C(=O)NCc1ccc(C(=N)N)cc1)C(C)C (Ac-LLLLRVK-{NH(4-amidinobenzyl)}),–,–,–,–,25 µM,–,40 µM,–,150 µM

# More lines, main results first:
Ki (Furin),Ki [1],Stability (Plasma),half-life at 0.5 ug/uL [4],SMILES,IC50 (DU-145),"cytotoxicity at 4 h, 100 µM [2]",IC50 (LNCaP),inhibition (INH) (PC-3 [3]),IC50 (PC-3 [5])
980 nM,39 nM,–,–,CCCC[C@H](NC(=O)[C@H](CC(C)C)NC(C)=O)C(=O)N[C@@H](CC(C)C)C(=O)N[C@@H](CC(C)C)C(=O)N[C@@H](CCCNC(=N)N)C(=O)N[C@H](C(=O)N[C@@H](CCCCN)C(=O)N[C@@H](CCCNC(=N)N)C(N)=O)C(C)C (Ac-L[Nle]LLRVKR-NH2),–,–,–,–,–
650 nM,21 nM,–,–,CCCC[C@H](NC(C)=O)C(=O)N[C@@H](CC(C)C)C(=O)N[C@@H](CC(C)C)C(=O)N[C@@H](CC(C)C)C(=O)N[C@@H](CCCNC(=N)N)C(=O)N[C@H](C(=O)N[C@@H](CCCCN)C(=O)N[C@@H](CCCNC(=N)N)C(N)=O)C(C)C,150 µM,< 5%,180 µM,<50%,–
560 nM,27 nM,–,–,CCCC[C@H](NC(=O)[C@H](CC(C)C)NC(=O)[C@H](CC(C)C)NC(=O)[C@H](CC(C)C)NC(C)=O)C(=O)N[C@@H](CCCN=C(N)N)C(=O)N[C@H](C(=O)N[C@@H](CCCCN)C(=O)N[C@@H](CCCN=C(N)N)C(N)=O)C(C)C (Ac-LLL[Nle]RVKR-NH2),–,< 5%,–,–,–
680 nM,14 nM,Unstable,–,CCCC[C@H](NC(C)=O)C(=O)N[C@@H](CC(C)C)C(=O)N[C@@H](CC(C)C)C(=O)N[C@@H](CCCC)C(=O)N[C@@H](CCCNC(=N)N)C(=O)N[C@H](C(=O)N[C@@H](CCCCN)C(=O)N[C@@H](CCCNC(=N)N)C(N)=O)C(C)C,40 µM,< 5%,90 µM,<50%,–
11000 nM,960 nM,–,–,CC(=O)N[C@@H](CC(C)C)C(=O)N[C@@H](CC(C)C)C(=O)N[C@@H](CC(C)C)C(=O)N[C@@H](CC(C)C)C(=O)N[C@@H](CCCNC(=N)N)C(=O)N[C@H](C(=O)N[C@@H](CCCCN)C(=O)N[C@@H](Cc1ccc(NC(=N)N)cc1)C(N)=O)C(C)C (Ac-LLLLRVK[Phe(4-guanidino)]-NH2),–,–,–,–,–
2100 nM,350 nM,–,–,CCCC[C@H](NC(=O)[C@H](CC(C)C)NC(=O)[C@H](CC(C)C)NC(C)=O)C(=O)N[C@@H](CCCC)C(=O)N[C@@H](CCCN=C(N)N)C(=O)N[C@H](C(=O)N[C@@H](CCCCN)C(=O)N[C@@H](CCCN=C(N)N)C(N)=O)C(C)C (Ac-LL[Nle][Nle]RVKR-NH2),–,–,–,–,–
1070 nM,60 nM,–,–,CCCC[C@H](NC(C)=O)C(=O)N[C@@H](CCCC)C(=O)N[C@@H](CC(C)C)C(=O)N[C@@H](CCCC)C(=O)N[C@@H](CCCN=C(N)N)C(=O)N[C@H](C(=O)N[C@@H](CCCCN)C(=O)N[C@@H](CCCN=C(N)N)C(N)=O)C(C)C,–,–,–,–,–
800 nM,25 nM,–,426 min,CCCC[C@@H](NC(C)=O)C(=O)N[C@@H](CC(C)C)C(=O)N[C@@H](CC(C)C)C(=O)N[C@@H](CC(C)C)C(=O)N[C@@H](CCCNC(=N)N)C(=O)N[C@H](C(=O)N[C@@H](CCCCN)C(=O)N[C@@H](CCCNC(=N)N)C(N)=O)C(C)C,80 µM,< 5%,90 µM,–,150 µM
1120 nM,400 nM,–,336 min,CC(=O)N[C@@H](CC(C)C)C(=O)N[C@@H](CC(C)C)C(=O)N[C@@H](CC(C)C)C(=O)N[C@@H](CC(C)C)C(=O)N[C@@H](CCCNC(=N)N)C(=O)N[C@H](C(=O)N[C@@H](CCCCN)C(=O)NN(CCCNC(=N)N)CC(N)=O)C(C)C (Ac-LLLLRVK-X2),270 µM,< 5%,240 µM,<50%,–
